Published values pooled from the literature.
Protocols differ between the studies behind these lines.
RPS6KA6 N-terminal kinase domain: Ribosomal protein S6 kinase alpha-6, N-terminal kinase domain (RPS6KA6, Homo sapiens, UniProt Q9UK32)
RPS6KA6: Ribosomal protein S6 kinase alpha-6 (RPS6KA6, Homo sapiens, UniProt Q9UK32)
RPS6KA6 C-terminal kinase domain: Ribosomal protein S6 kinase alpha-6, C-terminal kinase domain (RPS6KA6, Homo sapiens, UniProt Q9UK32)

Compound | target | observed | mode | technique | concentration | endpoint | result
COc1ccc2cc(OCC3(C(=O)O)CN(C(=O)c4ccc(F)cc4)C3)ccc2c1 | RPS6KA6 N-terminal kinase domain | cell-free assay |  | competition with immobilised ligand | 1 µM | remaining binding | 77%
CC(C)(C)c1nc(-c2cccc(NS(=O)(=O)c3c(F)cccc3F)c2F)c(-c2ccnc(N)n2)s1 | RPS6KA6 | enzyme activity | inhibitor | radiometric | 1 µM | remaining activity | 98%
Cc1ccc(C(=O)Nc2ccc(CN3CCN(C)CC3)c(C(F)(F)F)c2)cc1C#Cc1cnc2cccnn12 | RPS6KA6 | enzyme activity | inhibitor |  | 23.5 nM | remaining activity | 93%
Cc1nccc(COC(=O)N2C[C@@H]3[C@@H](CNC(=O)c4ccc5[nH]nnc5c4)[C@@H]3C2)n1 | RPS6KA6 N-terminal kinase domain | cell-free assay |  | competition with immobilised ligand | 1 µM | remaining binding | 100%
Nc1ncnc2occ(-c3ccc(NC(=O)Nc4cc(C(F)(F)F)ccc4F)cc3)c12 | RPS6KA6 C-terminal kinase domain | cell-free assay | inhibitor |  | 20 µM | remaining signal | 18%
Cc1cnc(NC2CCOCC2)nc1-n1cnc(C(=O)NC(CN)c2cc(F)cc(Cl)c2)c1 (stereo not shown) | RPS6KA6 | enzyme activity | inhibitor | radiometric | 1 µM | remaining activity | 17%
COc1cc(Cl)c(C(=O)N[C@@H](CN[C@H]2CC[C@@H](N)CC2)Cc2ccc(C#N)cc2)cc1-c1ccc(CN[C@H](C)c2ccc(C)cc2)o1 | RPS6KA6 | enzyme activity | inhibitor |  | 1 µM | remaining activity | 97%
O=C(Nc1cnn(-c2csc(C(=O)NC3COC3)c2)c1)Nc1c(F)cccc1Cl | RPS6KA6 | enzyme activity | inhibitor |  | 5 µM | remaining activity | 92.2%
CC(C)(O)[C@H]1CC[C@H](Nc2ccc3ncc(-c4cccc(C(F)(F)F)c4)n3n2)CC1 | RPS6KA6 | enzyme activity | inhibitor |  | 1 µM | remaining activity | 91.7%
N#CC1c2c([nH]c3c(Cl)c(Cl)ccc23)C(=O)NC12CCCCC2 (racemic) | RPS6KA6 | thermal stability |  | DSF | 10 µM | ΔTm | 1.6 °C
O=C1NC(=O)c2cc(Nc3ccc(F)cc3)c(Nc3ccc(F)cc3)cc21 | RPS6KA6 | cell-free assay |  |  | 0.5 µM | remaining signal | 97.4%
O=C(N1CCS(=O)(=O)CC1)N1C[C@H](c2ccc(OC(F)(F)F)cc2)C[C@H](c2nc(C3CC3)no2)C1 | RPS6KA6 C-terminal kinase domain | cell-free assay |  | competition with immobilised ligand | 1 µM | remaining binding | 100%
Cn1c2c(c3ccc(Cl)c(Cl)c31)C(C#N)C(C)(C)NC2=O (stereo not shown) | RPS6KA6 | thermal stability |  | DSF | 10 µM | ΔTm | 2.6 °C
O=C(NCc1ncc(C(F)(F)F)cc1Cl)c1ccc2c(c1)C1(CCS(=O)(=O)CC1)[C@@H](C1CC1)N2S(=O)(=O)c1ccc(F)cc1 | RPS6KA6 C-terminal kinase domain | cell-free assay |  | competition with immobilised ligand | 1 µM | remaining binding | 100%
C[C@@H]1CCN(c2nccc(-c3cnn4ncccc34)n2)C1 | RPS6KA6 N-terminal kinase domain | binding |  | competition with immobilised ligand | 1 µM | remaining binding | 71%
CO[C@@H](C)c1c(Nc2ccc([C@@H](N(C)C(=O)C3CCS(=O)(=O)CC3)C(F)(F)F)cc2)cnc2cc(Cl)nn12 | RPS6KA6 C-terminal kinase domain | cell-free assay |  | competition with immobilised ligand | 1 µM | remaining binding | 98%
CS(=O)(=O)CCNCc1ccc(-c2ccc3ncnc(Nc4ccc(OCc5cccc(F)c5)c(Cl)c4)c3c2)o1 | RPS6KA6 | cell-free assay |  |  | 0.5 µM | remaining signal | 108%
CO[C@H]1CC[C@H](CNc2ccc(S(=O)(=O)NC(=O)c3ccc(N4CCN(CC5=C(c6ccc(Cl)cc6)CC(C)(C)CC5)CC4)cc3Oc3cnc4[nH]ccc4c3)cc2[N+](=O)[O-])CC1 | RPS6KA6 C-terminal kinase domain | cell-free assay |  | competition with immobilised ligand | 1 µM | remaining binding | 81%
N[C@@H]1CCN(c2nccc(-c3cnn4ncccc34)n2)C1 | RPS6KA6 C-terminal kinase domain | binding |  | competition with immobilised ligand | 1 µM | remaining binding | 100%
